Compound activity as filed in PubChem.
Beta cell apopt = blocks beta cell apoptosis. AID 435005. protection from apoptosis, % (no concentration beside the values). 300,000 tested, 0.8% active. INS-1E cytokine-induced death, ATP luminescence, 48 h; percent of positive-control rescue, neutral wells zero;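 active = Every replicate reaches about 75%, or at least half do and their mean reaches it too, limit read from the data; inconclusive = At least half of replicates reach the limit but their mean does not; inactive = Under half of replicates reach the limit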;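 note: 0% = cytokine-treated negative control wells and 100% = positive control rescue; higher means more ATP so stronger rescue from cytokine killing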
CHOP UPR activ = apoptotic UPR (CHOP) activation | activation, % at 10 µM | CHO-CHOP luciferase reporter, luminescence; percent of tunicamycin response over DMSO baseline | AID 449763 | 330,000 tested, 0.34% active;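 active = at 10 µM dose, activation of 40% or more, normalized to positive control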;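 note: 100% = tunicamycin at 10 µg/mL and 0% = DMSO alone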
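System: CHO-CHOP luciferase reporter cell line | Buffer or medium: F12 medium containing 10% fetal bovine serum | Doses: One dose, 10 µM in 0.5% DMSO | Times: 6 h compound exposure at 37 °C after overnight seeding | Signal: Luciferase luminescence | Read-out: % activation vs tunicamycin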
UPR XBP1 act = adaptive UPR (XBP1) activation; CHO-XBP1 luciferase reporter, IRE1-XBP1 UPR activation, luminescence; percent of tunicamycin response, DMSO as zero; activation, % at 20 µM; 330,000 tested, 0.33% active; AID 463104;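 active = versus positive control, 20 µM dose yields 30% or more activation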;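 note: 100% = tunicamycin at 10 µg/mL and 0% = DMSO only wells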
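Material: CHO cell line with stable XBP1 luciferase reporter; schedule: 16-18 h cell attachment at 37 °C, then 6 h compound exposure; signal: glow luminescence from Steady-Glo reagent; medium: serum-containing F12 medium, 10% FBS; benchmarks: tunicamycin 10 µg/mL and vehicle-only wells; read-out: percent activation relative to tunicamycin reference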
T cruzi repl = T. cruzi replication inhibition | T. cruzi beta-gal in NIH3T3, luminescence, 90 h | 300,000 tested, 1.4% active | inhibition, % (no concentration beside the values) | AID 1885;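 active = mean inhibition across valid replicates above about 55%, limit read from the data; inconclusive = mean below that limit but half or more replicates reach it; inactive = mean below it, under half of replicates reach it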;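 note: signal also drops with host cell toxicity which is not excluded here; 0% = plate median of DMSO wells and 100% = zero luminescence signal; higher percent means less beta-gal luminescence so fewer parasites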
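Material: NIH/3T3 host cells with β-galactosidase reporter T. cruzi; Input: 5,000 host fibroblasts per well; Medium: DMEM, 2% fetal bovine serum; Compound: 50 nL DMSO compound solution per well; Schedule: 3 h host attachment, then at least 90 h co-culture; Detection: luminescent β-galactosidase signal after 60 min lysis.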
Mdm2 MdmX PPI = inhibitors of human Mdm2/MdmX interaction; O15151+Q00987; SaOS-2 split-luciferase Mdm2/MdmX complementation, luminescence; inhibition, % at 8 µM; 330,000 tested, 3% active; AID 485346;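 active = inhibition of at least 50% at 8 µM in the primary screen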
CSC inhib = blocks cancer stem cells; cancer stem cell-like cells viability, luminescence; inhibition, % at 7.5 µM; 300,000 tested, 1.1% active; AID 2717; in the data active = inhibition above about 75%; inconclusive = no clear call, values can overlap the other calls; tested in HMLE shEcad cells
* = called active by the depositor; ? = inconclusive; . = no result given. Sampled rows, rich in hits. Any-hit rate of the full collection: about 5%.

SMILES	Beta cell apopt	CHOP UPR activ	UPR XBP1 act	T cruzi repl	Mdm2 MdmX PPI	CSC inhib
Cc1ccc(NC(=O)CN(C)C(=O)Cc2ccc(Cl)c(Cl)c2)cc1	0	3	1	6	1	7
COc1ccc2c(c1)c(CC(=O)Nc1ccccc1OC)c(C)n2C(=O)c1ccc(Cl)cc1	4	4	-2	48	43	4
Cc1ccc(CNc2ccc3c(c2)OCO3)cc1	-4	.	.	82*	.	23
O=C(Cn1ncn2c(cc3ccccc32)c1=O)NCCc1cccs1	-1	1	-3	1	35	-12
CC(C)(C)CN1CCNC[C@H]1Cc1cccc2ccccc12	-1	-2	0	7	29	5
O=[N+]([O-])c1cc(S(=O)(=O)Nc2ccccc2)ccc1N1CCN(c2ccc(O)cc2)CC1	5	-1	4	2	-22	77*
CN(C)CCN=Cc1c(O)n(Cc2ccccc2)c(=O)c2ccccc12	6	1	1	29	9	-3
O=C(CSc1nnc(COc2ccccc2)n1-c1ccccc1)c1cccs1	-1	0	2	9	14	49
Cc1ccc(-c2csc(NC(=O)c3c(C)noc3C)n2)s1	124*	3	-2	.	-3	1
Cc1c(N/N=C(\C#N)C(=O)c2ccc(Cl)cc2)c(=O)n(-c2ccccc2)n1C	76*	.	.	-5	.	26
NS(=O)(=O)c1ccc(CCNC(=O)COC(=O)CC(c2ccccc2)c2ccccc2)cc1	.	-1	-1	-13	10	3
COc1ccc(NS(=O)(=O)c2ccc(O)c(NC(=O)c3cc4c(C)nn(-c5ccc(F)cc5)c4s3)c2)cc1	12	9	-3	-6	22	114*
Cc1ccccc1/C=C/c1cc[n+](C)cc1	1	1	1	-3	11	-2
Cc1ccc(-c2nnn(CC(=O)N3c4ccccc4CCc4ccccc43)n2)cc1	-6	1	-2	58*	12	14
COC(=O)C(Cc1ccccc1)NC(=O)c1cc(S(=O)(=O)N(C)C)ccc1Cl (centres undefined)	-1	-1	-1	-22	25	11
COc1ccc2nc(C)cc(Nc3ccc(N4CCOCC4)cc3)c2c1	.	0	-3	61*	27	.
Cc1ccc(-c2nnc(SCC(=O)Nc3sc(C)c(C)c3C#N)n2C)cc1	2	-1	-2	-2	49	18
Cc1cc(C)n2nc(CCCCc3nc4nc(C)cc(C)n4n3)nc2n1	-3	2	-4	-11	10	-3
O=C(CC1C[C@H](C(=O)N2CCOCC2)[C@@]2(CCC3CCCC3)c3[nH]c4ccccc4c3CCN2C1=O)NCCN1CCOCC1 (some centres undefined)	-5	2	1	.	20	.
Oc1ccc(N=Nc2ccc3c(c2)OCCO3)c(O)c1	4	-6	-3	-12	-76	84*
CCCCn1c(-c2ccc([N+](=O)[O-])cc2)n[nH]c1=S	-10	0	1	-9	-33	-9
NC(=S)N/N=C/c1ccc(/C=N/NC(N)=S)cc1	-4	0	0	-8	-6	13
COCCNc1nc(-c2cc(C)n(CCc3ccc(OC)cc3)c2C)cs1	1	-1	1	60*	-1	3
CCOc1ccc(NS(=O)(=O)c2ccc(C(=O)NC3CCC(O)CC3)cc2)cc1 (centres undefined)	.	-1	-5	-10	1	16
COCCN(CC(=O)Nc1ccccc1C(F)(F)F)C(=O)/C=C/c1ccc2ccccc2n1	-7	0	0	.	-14	3
CN(C)CCN(C(=O)c1ccc(S(=O)(=O)N2CCc3ccccc32)cc1)c1nc2ccc(F)cc2s1	8	3	-5	63*	-7	3
O=C(NCC(c1cccs1)N1CCOCC1)c1ccc(Cl)s1 (centres undefined)	2	-2	-1	-36	26	78*
Clc1cccc(Nc2nc(-c3ccncc3)cs2)c1	-26	3	2	66*	23	?
Cc1cccc(N=N/C(=C\O)C(=O)c2cccs2)c1	13	4	0	29	40	92*
